The test system of assay [1] is SW-620. The assay can be described thus: Cytotoxicity against human SW620 cells after 72 hrs by MTT assay. It is filed as functional, cell-based. As to conditions: SW-620, 72 h. In a few lines:
(§1)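 Tumour lines kept in DMEM with 10% FBS and 1% penicillin/streptomycin at 37°C, 5% CO2. Seeded at 1500-5000 cells/well by doubling time and size, 24 h, then compound in DMSO-containing medium (final DMSO 0.1%) for 72 h. MTT (5 mg/mL) 4 h at 37°C, DMSO solubilisation, absorbance at 570 nm.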

Assay [2] has as its system A549. The assay can be described thus: Cytotoxicity against human A549 cells after 72 hrs by MTT assay. In kind it is functional, cell-based. As to conditions: A549, 72 h. In a few lines: as §1
Assay [3] in a line: Cytotoxicity against human EJ28 cells after 72 hrs by MTT assay. As to conditions: EJ-28, 72 h. In kind it is functional, cell-based. In short, it runs like this: as §1
A general note: Formazan colour is commonly taken as a measure of viable cells.

Assay [4] relates to HT-1080. The assay can be described thus: Cytotoxicity against human HT1080 cells after 72 hrs by MTT assay. It is filed as functional, cell-based. As to conditions: HT-1080, 72 h. In a few lines: as §1
In assay [5] the test system is MCF7. In words: Cytotoxicity against human MCF7 cells after 72 hrs by MTT assay. The settings on record: MCF7, 72 h. In kind it is functional, cell-based. In a few lines:
as §1

For assay [6], the system named is NHDF. In words: Cytotoxicity against NHDF after 72 hrs by MTT assay. It is filed as cell-based. As to conditions: Homo sapiens. In short, it runs like this: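 NHDF grown in DMEM with 5% FBS at 37°C, 5% CO2. Seeded at 1500-5000 cells/well, 24 h, then compound added in DMSO-containing medium (final DMSO 0.1%) for 72 h. MTT (5 mg/mL in medium) added for 4 h at 37°C, formazan dissolved in DMSO, absorbance read at 570 nm.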

The test system of assay [7] is SW-620. The assay can be described thus: Cytotoxicity against human SW620 cells assessed as inhibition of cell proliferation at 20 uM after 72 hrs by MTT assay relative to control. In kind it is functional. The settings on record: SW-620, 72 h. In short, it runs like this: (§2)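 Single-concentration screen at 20 μM with 72 h exposure in DMEM with 10% FBS, final DMSO 0.1%. Read-out was MTT (5 mg/mL, 4 h, 37°C), DMSO solubilisation and absorbance at 570 nm, expressed as percent inhibition. Lines reaching a threshold percentage went on to IC50 determination.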

Assay [8] deals with A549. The assay can be described thus: Cytotoxicity against human A549 cells assessed as inhibition of cell proliferation at 20 uM after 72 hrs by MTT assay relative to control. It is filed as functional. As to conditions: A549, 72 h. In a few lines: as §2
Assay [9] is described as follows: Cytotoxicity against human EJ28 cells assessed as inhibition of cell proliferation at 20 uM after 72 hrs by MTT assay relative to control. It is filed as functional. The settings on record: EJ-28, 72 h. In short, it runs like this:
as §2

In assay [10] the test system is HT-1080. The assay can be described thus: Cytotoxicity against human HT1080 cells assessed as inhibition of cell proliferation at 20 uM after 72 hrs by MTT assay relative to control. As to conditions: HT-1080, 72 h. It is filed as functional. In a few lines:
as §2

Assay [11] deals with MCF7. The assay can be described thus: Cytotoxicity against human MCF7 cells assessed as inhibition of cell proliferation at 20 uM after 72 hrs by MTT assay relative to control. It is filed as functional. As to conditions: MCF7, 72 h. In short, it runs like this:
as §2

SMILES strings stand for the structures.

One may read the IC50 as the midpoint of a concentration-inhibition curve. Low values mean greater potency, high ones weaker potency. The term inhibition denotes how much of the control response was suppressed.

Regarding `COc1cccc(/C=C2\CCC/C(=C\c3ccc(Cl)cc3)C2=O)c1OC`, the IC50 in assay [1] was 11.1 µM; in [2], above 20 µM; in [3], 11 µM; in assay [4] it was 11.1 µM; in assay [5] it was 10.3 µM; in assay [6], 18.6 µM. The inhibition at 20 µM in [7], in assay [8], in [9], in assay [10] and in assay [11] was above 50% in each case.

On to `COc1cccc(/C=C2\CCC/C(=C\c3ccccc3Cl)C2=O)c1OC`, for which the IC50 in assay [1] was 10.3 µM; in [2] it was above 20 µM; in [3], 12 µM; in [4], 11.7 µM; in assay [5] it was 11.3 µM; in [6], 44.2 µM. Besides, the inhibition at 20 µM in assay [7], in assay [8], in assay [9], in assay [10] and in [11] was above 50% each time.

On to `COc1ccc(/C=C2\CCC/C(=C\c3cccc(OC)c3OC)C2=O)cc1`, for which the IC50 in assay [1] is 13.6 µM; in assay [2], above 20 µM; in assay [3], 16.8 µM; in assay [4], 16.3 µM; in assay [5] it was 18.6 µM; in [6] it was 43.5 µM. Moreover, the inhibition at 20 µM in assay [7], in [8], in assay [9], in assay [10] and in assay [11] was above 50% each time.

Turning to `COc1ccc(/C=C2\CCC/C(=C\c3ccc(OC)c(OC)c3)C2=O)c(OC)c1`, the IC50 is above 20 µM in [1]; above 20 µM in assay [2]; above 20 µM in assay [3]; 17.1 µM in [4]; 15.6 µM in [5]; above 50 µM in assay [6]. Besides, the inhibition at 20 µM in assay [7], in assay [8], in assay [9], in assay [10] and in [11] was above 50% each time.

With `COc1cc(/C=C2\CCC/C(=C\c3ccc(OC)c(OC)c3)C2=O)ccc1O`, the IC50 in assay [1] worked out at 4.5 µM; in assay [2], 10.3 µM; in assay [3], 4.6 µM; in assay [4] it was 4.6 µM; in [5], 7.9 µM; in [6], 13.7 µM. The inhibition at 20 µM in assay [7], in assay [8], in assay [9], in [10] and in assay [11] was above 50% each time.

Consider `COc1cccc(/C=C2\CCC/C(=C\c3ccccc3Br)C2=O)c1OC`, for which the IC50 in [1] is 12.1 µM; in assay [2] it was above 20 µM; in assay [3], 10.8 µM; in assay [4], 10.8 µM; in assay [5], 9.7 µM; in assay [6] it was above 50 µM. The inhibition at 20 µM in assay [7], in assay [8], in assay [9], in [10] and in [11] was above 50% throughout.

On to `COc1cccc(/C=C2\CCC/C(=C\c3cccc(Br)c3)C2=O)c1OC`, for which the IC50 in [1] was 8.8 µM; in assay [2], above 20 µM; in assay [3], 12.1 µM; in assay [4], 12.2 µM; in [5], 11.7 µM; in [6], 23.9 µM. Further, the inhibition at 20 µM in [7], in assay [8], in assay [9], in [10] and in assay [11] was above 50% throughout.

Take `COc1cccc(/C=C2\CCC/C(=C\c3ccc(O)c(O)c3)C2=O)c1OC`: the IC50 was 6.3 µM in [1]; above 20 µM in assay [2]; 6.4 µM in assay [3]; 4.7 µM in assay [4]; 4.7 µM in [5]; 17.9 µM in assay [6]. In addition, the inhibition at 20 µM in [7], in assay [8], in [9], in assay [10] and in assay [11] was above 50% each time.

Regarding `COc1cccc(/C=C2\CCC/C(=C\c3ccc(O)cc3)C2=O)c1OC`, the IC50 was above 20 µM in [1]; above 20 µM in [2]; above 20 µM in [3]; above 20 µM in [4]; above 20 µM in assay [5]; above 50 µM in assay [6]. In addition, the inhibition at 20 µM in [7], in [8], in [9], in assay [10] and in [11] was above 50% each time.

On to `COc1cc(/C=C2\CCC/C(=C\c3cccc(OC)c3OC)C2=O)ccc1O`, for which the IC50 is 8.6 µM in assay [1]; above 20 µM in assay [2]; 10.6 µM in assay [3]; 5.9 µM in [4]; 11.6 µM in assay [5]; 14.3 µM in assay [6]. Further, the inhibition at 20 µM in [7], in assay [8], in [9], in assay [10] and in assay [11] was above 50% throughout.

For the compound `COc1cccc(/C=C2\CCC/C(=C\c3cc(Cl)cc(Cl)c3)C2=O)c1OC`, the IC50 in assay [1] came to 5.5 µM; in assay [2] it was 12.5 µM; in [3], 7.5 µM; in [4], 6.1 µM; in [5], 4.3 µM; in assay [6] it was 21.6 µM. Further, the inhibition at 20 µM in assay [7], in assay [8], in assay [9], in assay [10] and in assay [11] was above 50% in each case.

Consider `COc1ccc(/C=C2\CCC/C(=C\c3cccc(OC)c3OC)C2=O)c(OC)c1`, for which the concentration for half-maximal inhibition (IC50) in [1] is above 20 µM; in assay [2], above 20 µM; in assay [3] it was above 20 µM; in assay [4] it was above 20 µM; in assay [5], above 20 µM; in [6], above 50 µM. Also, the inhibition at 20 µM in assay [7], in [8], in [9], in assay [10] and in [11] was above 50% in each case.

For the compound `COc1cccc(/C=C2\CCC/C(=C\c3ccc(Cl)c(Cl)c3)C2=O)c1OC`, the IC50 in [1] was 10 µM; in assay [2], above 20 µM; in assay [3], 12.1 µM; in assay [4], 10.8 µM; in assay [5] it was 9 µM; in [6] it was 25.5 µM. For the same compound, the inhibition at 20 µM in assay [7], in [8], in assay [9], in assay [10] and in [11] was above 50% throughout.

Regarding `COc1cc(/C=C2\CCC/C(=C\c3cccc(OC)c3OC)C2=O)cc(OC)c1`, the IC50 in assay [1] turned out to be 3.8 µM; in [2], 10.2 µM; in assay [3] it was 3.6 µM; in [4], 4.5 µM; in assay [5], 1.7 µM; in [6] it was 13.1 µM. Also, the inhibition at 20 µM in assay [7], in assay [8], in assay [9], in assay [10] and in assay [11] was above 50% each time.

As to `COc1ccc(/C=C2\CCC/C(=C\c3ccc(O)c(Cl)c3)C2=O)cc1OC`, the concentration for half-maximal inhibition (IC50) is 7.1 µM in [1]; above 20 µM in assay [2]; 8 µM in assay [3]; 7.6 µM in assay [4]; 12.3 µM in [5]; 21.9 µM in assay [6]. Besides, the inhibition at 20 µM in assay [7], in assay [8], in assay [9], in assay [10] and in assay [11] was above 50% throughout.

With `COc1ccc(/C=C2\CCC/C(=C\c3ccc(Br)cc3)C2=O)cc1OC`, the IC50 in [1] worked out at 5.2 µM; in [2], 16 µM; in assay [3], 7.1 µM; in [4], 4.3 µM; in [5], 6.9 µM; in [6] it was 13.1 µM. Further, the inhibition at 20 µM in [7], in assay [8], in assay [9], in assay [10] and in [11] was above 50% in each case.

As to `COc1ccc(/C=C2\CCC/C(=C\c3ccc(OC)c(OC)c3)C2=O)cc1OC`, the IC50 in assay [1] came to 4.5 µM; in [2], 8.5 µM; in assay [3], 3.5 µM; in assay [4], 3 µM; in assay [5], 13.5 µM; in assay [6] it was 9.7 µM. Further, the inhibition at 20 µM in [7], in assay [8], in assay [9], in assay [10] and in assay [11] was above 50% in each case.
